The values below come from ChEMBL document CHEMBL4422662, “Chemical Control of Mammalian Circadian Behavior through Dual Inhibition of Casein Kinase Iα and δ” (J Med Chem, 2019).

Test [1] has as its target T1, Casein kinase I isoform alpha/delta (Homo sapiens) (UniProt P48730+P48729). Description: Inhibition of CK1alpha/CK1delta in human U2OS cells co-expressing Bmal1-dLuc assessed as modulation circadian clock by measuring drug level causing 5 hrs circadian period lengthening measured every 100 mins by luminescence assay. It counts as cell-based. Summed up: (§1)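 Bmal1-dLuc U2OS cells seeded at 2000 per well and grown 2 days in DMEM/10% FBS. Explant medium with 1 mM luciferin, 10 mM HEPES and 2% B27 (pH 7.2) added, with compounds at 8 μM to 1 nM (3-fold dilutions, final 0.7% DMSO). Luminescence read every 100 min. Period obtained by curve fitting, excluding the first 20 h. Value is the concentration giving the stated lengthening; mean of at least two independent determinations.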

For test [2], the target named is T1, Casein kinase I isoform alpha/delta (Homo sapiens). Description: Inhibition of CK1alpha/CK1delta in human U2OS cells co-expressing Bmal1-dLuc assessed as modulation circadian clock by measuring drug level causing 1 hr circadian period lengthening measured every 100 mins by luminescence assay. In kind it is cell-based. The gist of the method:
as §1

In test [3] the target is T2, Casein kinase I isoform delta (Homo sapiens, UniProt P48730). Briefly: Inhibition of recombinant N-terminal human GST-tagged CK1delta (1 to 294 residues) expressed in Escherichia coli at 5 uM using RKKKAEpSVASLTSQCSYSS peptide as substrate after 3 hrs by kinase-glo luminescent assay relative to control.
Target sequence in this assay (P48730 whole entry, looked up, the tested form may be a part, canonical isoform): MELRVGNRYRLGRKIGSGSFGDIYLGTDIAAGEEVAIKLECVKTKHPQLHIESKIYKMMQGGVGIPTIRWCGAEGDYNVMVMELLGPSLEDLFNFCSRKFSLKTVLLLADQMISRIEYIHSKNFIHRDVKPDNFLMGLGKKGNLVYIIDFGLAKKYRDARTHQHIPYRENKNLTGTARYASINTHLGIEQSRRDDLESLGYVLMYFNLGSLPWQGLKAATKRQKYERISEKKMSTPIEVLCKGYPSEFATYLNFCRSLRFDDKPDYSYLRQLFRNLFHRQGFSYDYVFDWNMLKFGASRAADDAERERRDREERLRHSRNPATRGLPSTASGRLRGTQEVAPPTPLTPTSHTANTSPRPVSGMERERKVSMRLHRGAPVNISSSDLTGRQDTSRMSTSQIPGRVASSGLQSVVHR
The target of test [4] is T2, Casein kinase I isoform delta. Briefly: Inhibition of recombinant N-terminal human GST-tagged CK1delta (1 to 294 residues) expressed in Escherichia coli using RKKKAEpSVASLTSQCSYSS peptide as substrate after 3 hrs by kinase-glo luminescent assay relative to control. Summed up: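 CKI buffer: 40 mM Tris, 10 mM MgCl2, 0.5 mM DTT, 0.1 mg/mL BSA, pH 7.5. Compound added first (final 5% DMSO), then ATP to a final 5 μM. Incubated 30 °C for 3 h; remaining ATP read by Kinase-Glo luminescence.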
Target sequence in this assay (P48730 whole entry, the tested form may be a part, canonical isoform): as the sequence (P48730 whole entry, looked up, the tested form may be a part, canonical isoform) above

Test [5] deals with T3, Casein kinase I isoform alpha (Homo sapiens, UniProt P48729). Briefly: Inhibition of recombinant full length human GST-tagged CK1apha expressed in baculovirus using peptide as substrate after 3 hrs by kinase-glo luminescent assay. Summed up:
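Reaction held 1 ng/μL CKIα and 50 μM CKI peptide substrate in CKI buffer (40 mM Tris, 10 mM MgCl2, 0.5 mM DTT, 0.1 mg/mL BSA, pH 7.5). Final 5% DMSO from compound. Started with ATP (final 5 μM). Ran 3 h at 30 °C, then Kinase-Glo reagent added and luminescence recorded.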
Target sequence in this assay (P48729 whole entry, canonical isoform): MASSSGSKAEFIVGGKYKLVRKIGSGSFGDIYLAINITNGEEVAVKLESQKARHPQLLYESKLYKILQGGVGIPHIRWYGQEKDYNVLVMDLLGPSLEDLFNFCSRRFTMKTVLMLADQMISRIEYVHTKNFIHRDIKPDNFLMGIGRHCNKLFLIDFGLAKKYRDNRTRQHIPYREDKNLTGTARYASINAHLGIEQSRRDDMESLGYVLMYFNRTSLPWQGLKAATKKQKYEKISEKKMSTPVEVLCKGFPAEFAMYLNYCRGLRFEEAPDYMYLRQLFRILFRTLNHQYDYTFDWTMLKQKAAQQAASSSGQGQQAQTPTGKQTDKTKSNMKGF

The target of test [6] is Cyclin-dependent kinase 7 (Homo sapiens) (UniProt P50613). Briefly: Inhibition of CDK7 (unknown origin) at 5 uM relative to control.
In test [7] the target is T4, Casein kinase I isoform alpha-like (Homo sapiens) (UniProt Q8N752).
T4 sequence (whole entry): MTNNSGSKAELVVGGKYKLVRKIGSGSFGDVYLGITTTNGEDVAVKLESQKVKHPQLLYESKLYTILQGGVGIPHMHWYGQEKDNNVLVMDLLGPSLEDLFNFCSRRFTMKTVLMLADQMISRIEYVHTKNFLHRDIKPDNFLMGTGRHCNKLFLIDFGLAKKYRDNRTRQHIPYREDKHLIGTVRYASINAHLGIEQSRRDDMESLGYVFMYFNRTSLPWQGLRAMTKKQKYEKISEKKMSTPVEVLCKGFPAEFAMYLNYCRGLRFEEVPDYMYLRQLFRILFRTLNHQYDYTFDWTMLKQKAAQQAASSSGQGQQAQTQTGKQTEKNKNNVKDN
Briefly: Inhibition of CK1alpha-like protein (unknown origin) at 5 uM relative to control.

Test [8] concerns Mus musculus. Briefly: Modulation of circadian rhythms in C57BL/6J mouse assessed as lengthening of time period of circadian behavior at 5 mM administered via infusion using osmotic pump by passive infrared sensor analysis. It counts as functional. Summed up: (§2)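 Male C57BL/6J mice, 8 weeks old, entrained to 12 h light:12 h dark and then released into constant darkness. Drug infused continuously into the lateral ventricle by osmotic mini-pump via a stereotaxic cannula (0.2 mm anterior, 1.4 mm lateral, 2.2 mm deep). Artificial cerebrospinal fluid infusion served as control, with buffer infusion afterwards. Movement recorded each minute by passive infrared sensor to derive period.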

Test [9] concerns the target T3, Casein kinase I isoform alpha. Briefly: Inhibition of CK1apha (unknown origin) at 5 uM relative to control.
Target sequence in this assay (P48729 2-337 limits assumed): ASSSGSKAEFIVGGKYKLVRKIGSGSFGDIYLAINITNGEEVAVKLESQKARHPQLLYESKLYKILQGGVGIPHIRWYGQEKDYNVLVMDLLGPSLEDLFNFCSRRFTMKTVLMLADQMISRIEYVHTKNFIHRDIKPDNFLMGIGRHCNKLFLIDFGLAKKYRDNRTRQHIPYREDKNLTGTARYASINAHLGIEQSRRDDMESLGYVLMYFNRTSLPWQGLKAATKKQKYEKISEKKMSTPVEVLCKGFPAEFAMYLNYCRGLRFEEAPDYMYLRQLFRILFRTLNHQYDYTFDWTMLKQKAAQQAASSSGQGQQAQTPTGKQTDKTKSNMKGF
The target of test [10] is Dual specificity protein kinase CLK2 (Homo sapiens) (UniProt P49760). Briefly: Inhibition of CLK2 (unknown origin) at 5 uM relative to control.
Test [11] deals with SRSF protein kinase 2 (Homo sapiens) (UniProt P78362). Briefly: Inhibition of SRPK2 (unknown origin) at 5 uM relative to control.
Test [12] addresses T5, Cyclin-dependent kinase 2 (Homo sapiens, UniProt P24941). Briefly: Inhibition of CDK2 (unknown origin) after 3 hrs by kinase-glo luminescent assay relative to control.
Test [13] addresses SRSF protein kinase 1 (Homo sapiens) (UniProt Q96SB4). Description: Inhibition of SRPK1 (unknown origin) at 5 uM relative to control.
In test [14] the target is CDK7/Cyclin H/MNAT1 (Homo sapiens) (UniProt P51946+P50613+P51948). Description: Inhibition of recombinant full length C-terminal human His-tagged CDK7/cyclin H/N-terminal MAT1 expressed in baculovirus expression system at 5 uM using Cdk7/9 peptide as substrate after 3 hrs by kinase-glo luminescent assay relative to control.
Test [15] relates to Mus musculus. Description: Modulation of circadian rhythms in C57BL/6J mouse assessed as lengthening of time period of circadian behavior at 15 mM administered via infusion using osmotic pump by passive infrared sensor analysis. In kind it is functional. Summed up: as §2
The target in test [16] is T6, Mitogen-activated protein kinase 1 (Homo sapiens, UniProt P28482). Briefly: Inhibition of N-terminal GST-tagged recombinant full-length human MAPK1 expressed in Escherichia coli using MBP1 as substrate after 3 hrs by kinase-glo luminescent assay relative to control. Summed up: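 MAPK1 assayed as ERK2 at 1.5 ng/μL with 0.8 μg/μL MBP. ERK buffer: 50 mM Tris, 10 mM MgCl2, 0.5 mM DTT, 1 mM EGTA, pH 7.5. Compound at final 5% DMSO, then ATP (final 5 μM). Incubated 3 h at 30 °C; Kinase-Glo luminescence.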

The target in test [17] is T2, Casein kinase I isoform delta. Description: Inhibition of CK1delta (unknown origin) at 5 uM relative to control.
Target sequence in this assay (P48730 whole entry, looked up, the tested form may be a part, canonical isoform): as the sequence (P48730 whole entry, looked up, the tested form may be a part, canonical isoform) above
In test [18] the target is CDK7/Cyclin H/MNAT1 (Homo sapiens, UniProt P50613). Briefly: Inhibition of recombinant full length C-terminal human His-tagged CDK7/cyclin H/N-terminal MAT1 expressed in baculovirus expression system using Cdk7/9 peptide as substrate after 3 hrs by kinase-glo luminescent assay relative to control. The gist of the method: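 CDK7 used at 5 ng/μL with 100 μM Cdk7/9 peptide substrate in CKI buffer (40 mM Tris, 10 mM MgCl2, 0.5 mM DTT, 0.1 mg/mL BSA, pH 7.5). ATP start at final 5 μM, 30 °C for 3 h, Kinase-Glo luminescence read-out.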

Test [19] relates to Mus musculus. Description: Reversible modulation of circadian rhythms in C57BL/6J mouse assessed as lengthening of time period of circadian behavior at 5 mM administered via infusion using osmotic pump followed buffer infusion by passive infrared sensor analysis. In kind it is functional, organism-based. Summed up:
as §2

Test [20] deals with T3, Casein kinase I isoform alpha. Description: Inhibition of recombinant full length human GST-tagged CK1apha expressed in baculovirus at 5 uM using peptide as substrate after 3 hrs by kinase-glo luminescent assay.
Target sequence in this assay (P48729 2-337 limits assumed): as the sequence (P48729 2-337 limits assumed) above
In test [21] the target is Casein kinase I isoform epsilon (Homo sapiens) (UniProt P49674). Description: Inhibition of CK1epsilon (unknown origin) at 5 uM relative to control.
The target in test [22] is Cyclin-dependent kinase 6 (Homo sapiens) (UniProt Q00534). Briefly: Inhibition of CDK6 (unknown origin) at 5 uM relative to control.
The target of test [23] is T5, Cyclin-dependent kinase 2. Description: Inhibition of CDK2 (unknown origin) at 5 uM after 3 hrs by kinase-glo luminescent assay relative to control.
In test [24] the test system is Mus musculus. Description: Modulation of circadian rhythms in C57BL/6J mouse assessed as lengthening of time period of circadian behavior at 3 mM administered via infusion using osmotic pump by passive infrared sensor analysis. In kind it is functional. Summed up: as §2
Test [25] has as its system Mus musculus. Briefly: Modulation of circadian rhythms in C57BL/6J mouse assessed as lengthening of time period of circadian behavior at 1 mM administered via infusion using osmotic pump by passive infrared sensor analysis. It counts as functional. The gist of the method: as §2
For test [26], the target named is T6, Mitogen-activated protein kinase 1. Description: Inhibition of N-terminal GST-tagged recombinant full-length human MAPK1 expressed in Escherichia coli at 5 uM using MBP as substrate after 3 hrs by kinase-glo luminescent assay relative to control.

Calls of active or inactive are those of the source. The calls are words filed in the database; no cut-off is given here.

T1 sequence (P48729 whole entry, looked up, canonical isoform): as the sequence (P48729 whole entry, canonical isoform) above
T1 sequence (P48730 whole entry, looked up, canonical isoform): as the sequence (P48730 whole entry, looked up, the tested form may be a part, canonical isoform) above
T6 sequence (P28482 whole entry): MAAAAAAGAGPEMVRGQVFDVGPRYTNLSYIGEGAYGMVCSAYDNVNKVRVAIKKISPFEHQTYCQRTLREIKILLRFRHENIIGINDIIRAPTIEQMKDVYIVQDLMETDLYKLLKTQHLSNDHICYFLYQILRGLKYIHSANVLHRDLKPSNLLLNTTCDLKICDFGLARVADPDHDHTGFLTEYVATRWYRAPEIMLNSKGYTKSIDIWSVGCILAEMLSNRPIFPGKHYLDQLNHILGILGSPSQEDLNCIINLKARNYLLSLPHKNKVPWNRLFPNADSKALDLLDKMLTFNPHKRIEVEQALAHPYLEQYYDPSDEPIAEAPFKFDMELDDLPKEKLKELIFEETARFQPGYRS
Sequence of CDK7/Cyclin H/MNAT1 (P51946 whole entry): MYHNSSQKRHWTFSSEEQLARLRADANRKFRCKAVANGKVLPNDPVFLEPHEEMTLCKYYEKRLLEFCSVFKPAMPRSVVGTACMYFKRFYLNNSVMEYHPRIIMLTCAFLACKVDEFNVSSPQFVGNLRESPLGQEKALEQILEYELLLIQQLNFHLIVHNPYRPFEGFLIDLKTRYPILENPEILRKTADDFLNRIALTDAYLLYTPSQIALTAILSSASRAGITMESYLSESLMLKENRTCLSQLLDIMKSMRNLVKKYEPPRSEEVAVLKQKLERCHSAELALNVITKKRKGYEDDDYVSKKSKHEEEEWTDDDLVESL
Sequence of CDK7/Cyclin H/MNAT1 (P50613 whole entry): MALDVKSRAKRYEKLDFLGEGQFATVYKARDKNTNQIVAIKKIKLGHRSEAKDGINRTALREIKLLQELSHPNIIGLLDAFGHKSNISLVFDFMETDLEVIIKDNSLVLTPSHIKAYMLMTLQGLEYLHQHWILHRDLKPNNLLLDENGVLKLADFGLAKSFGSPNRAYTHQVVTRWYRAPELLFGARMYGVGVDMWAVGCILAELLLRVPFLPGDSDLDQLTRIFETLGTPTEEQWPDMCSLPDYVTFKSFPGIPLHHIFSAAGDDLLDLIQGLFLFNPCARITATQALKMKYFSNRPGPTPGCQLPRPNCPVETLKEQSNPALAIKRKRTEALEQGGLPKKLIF
Sequence of CDK7/Cyclin H/MNAT1 (P51948 whole entry, further chain): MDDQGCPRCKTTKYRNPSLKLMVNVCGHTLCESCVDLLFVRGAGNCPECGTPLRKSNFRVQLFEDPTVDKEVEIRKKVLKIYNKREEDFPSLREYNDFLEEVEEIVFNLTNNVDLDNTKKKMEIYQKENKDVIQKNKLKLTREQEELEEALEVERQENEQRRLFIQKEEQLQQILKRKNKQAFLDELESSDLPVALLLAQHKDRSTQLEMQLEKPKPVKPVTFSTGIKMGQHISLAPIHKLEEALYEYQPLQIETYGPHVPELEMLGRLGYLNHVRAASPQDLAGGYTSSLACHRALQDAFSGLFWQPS
Sequence of Cyclin-dependent kinase 7 (Homo sapiens) (P50613 whole entry, canonical isoform): as the sequence (P50613 whole entry) above
Sequence of SRSF protein kinase 2 (Homo sapiens) (P78362 whole entry, looked up): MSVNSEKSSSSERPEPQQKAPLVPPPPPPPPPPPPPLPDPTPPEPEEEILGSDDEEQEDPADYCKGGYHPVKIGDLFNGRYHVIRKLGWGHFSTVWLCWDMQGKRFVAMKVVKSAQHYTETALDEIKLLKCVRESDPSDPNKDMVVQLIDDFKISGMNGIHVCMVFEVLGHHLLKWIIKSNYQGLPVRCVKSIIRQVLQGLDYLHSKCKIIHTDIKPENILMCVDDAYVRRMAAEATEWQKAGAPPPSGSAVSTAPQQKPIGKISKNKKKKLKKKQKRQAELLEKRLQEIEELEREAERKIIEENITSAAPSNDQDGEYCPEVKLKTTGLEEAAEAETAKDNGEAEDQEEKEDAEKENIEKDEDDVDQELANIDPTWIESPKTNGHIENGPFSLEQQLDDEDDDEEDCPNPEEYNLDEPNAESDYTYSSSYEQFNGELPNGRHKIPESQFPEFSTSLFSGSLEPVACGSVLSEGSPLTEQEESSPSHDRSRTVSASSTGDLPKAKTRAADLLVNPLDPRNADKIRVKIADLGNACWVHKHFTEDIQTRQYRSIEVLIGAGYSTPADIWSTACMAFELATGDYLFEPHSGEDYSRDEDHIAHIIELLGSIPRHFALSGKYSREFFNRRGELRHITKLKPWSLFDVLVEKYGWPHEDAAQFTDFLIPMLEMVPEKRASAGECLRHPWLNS

Regarding `CC(C)n1cnc2c(NCc3cccc(C(F)(F)F)c3)nc(NCCN(C)C)nc21`, the EC in test [1] was found to be 0.9 µM; in test [2] it was 0.09 µM.

As to `CC(C1CC1)n1cnc2c(OCc3cccc(C(F)(F)F)c3)nc(NCCN(C)C)nc21` (centres undefined), the EC entry in test [1] and in [2] was “inactive” each time.

For the molecule `CC(C1CC1)n1cnc2c(NCc3cccc(C(F)(F)F)c3)nc(NCCN(C)C)nc21` (centres undefined), the inhibition result in [3], in test [10], in test [11], in test [13], in test [14] and in test [20] was “Active” in each case. Also, the IC50 in test [4] is 3.6 µM; in [5], 1.8 µM; in test [12] it was 37 µM; in test [16], 850 µM; in test [18] it was 2.4 µM. The inhibition in test [6], in [7], in test [9], in [17], in [21] and in test [22] was above 50% each time. The Time in test [8] and in test [15] was 0.15 h each time. Moreover, the EC in test [1] was determined as 0.32 µM; in test [2] it was 0.022 µM. Further, the outcome in [19] was Active.

For `CC(C)n1cnc2c(NCc3cccc(C(F)(F)F)c3)nc(N3CCCN(C)CC3)nc21`, the EC in test [1] was found to be 5.8 µM; in [2], 0.68 µM.

For `CC(C)n1cnc2c(NCc3cccc(C(F)(F)F)c3)nc(NC3CC3)nc21`, the EC in test [1] came to 3.04 µM; in test [2], 1.62 µM.

As for `CC(C1CC1)n1cnc2c(N(C)Cc3cccc(C(F)(F)F)c3)nc(NCCN(C)C)nc21` (centres undefined), the EC result in test [1] and in test [2] was “inactive” throughout.

For `CC(C)Oc1nc(NCc2cccc(C(F)(F)F)c2)c2ncn(C(C)C)c2n1`, the EC in test [1] was determined as 2.75 µM; in test [2] it was 0.39 µM.

Take `CC(C1CC1)n1cnc2c(NCc3cccc(C(F)(F)F)c3)ncnc21` (centres undefined): the results for the EC in test [1] and in test [2] were 0.9 µM and 0.09 µM, respectively.

`CC[C@H](CO)Nc1nc(NCc2cccc(C(F)(F)F)c2)c2ncn(C(C)C)c2n1`: the EC in test [1] came out at 3.76 µM; in test [2], 0.38 µM.

Turning to `CC(C)n1cnc2c(NCc3cccc(C(F)(F)F)c3)nc(N3CCC(O)CC3)nc21`, the EC in test [1] is 10.4 µM; in test [2], 1.98 µM.

Regarding `CC(C)n1cnc2c(NCc3cccc(C(F)(F)F)c3)ncnc21`, the inhibition in test [23], in test [3], in test [14], in test [26] and in test [20] was above 30% in each case. In addition, the IC50 in [4] stood at 12 µM; in test [5], 12 µM; in [12], 13 µM; in test [16] it was 59 µM; in test [18], 32 µM. The Time was 0.1 h in test [24], 0.1 h in [8], 0.05 h in [25] and 0.15 h in test [15]. Also, the EC in test [1] was determined as 3.4 µM; in test [2], 0.39 µM.

Turning to `CC(C)n1cnc2c(NCc3cccc(C(F)(F)F)c3)nc(NCCN3CCOCC3)nc21`, the EC stood at 9.33 µM in [1] and 1.65 µM in test [2].

On to `CC(C)n1cnc2c(NCc3cccc(C(F)(F)F)c3)nc(NCc3ccccc3)nc21`, for which the EC entry in [1] and in test [2] was “inactive” throughout.

In the case of `CC(C)n1cnc2c(NCc3cccc(C(F)(F)F)c3)nc(N3CCN(C)CC3)nc21`, the values for the EC in test [1] and in test [2] were 3.66 µM and 0.9 µM, respectively.

For the molecule `COc1nc(NCc2cccc(C(F)(F)F)c2)c2ncn(C(C)C)c2n1`, the EC in [1] was 2.39 µM; in [2], 0.32 µM.

For the molecule `CC(=O)N1CCN(c2nc(NCc3cccc(C(F)(F)F)c3)c3ncn(C(C)C)c3n2)CC1`, the values for the EC in test [1] and in test [2] were 5.7 µM and 1.03 µM, respectively.

Regarding `CC(C)n1cnc2c(NCc3cccc(C(F)(F)F)c3)nc(NCCN)nc21`, the EC was found to be 5.23 µM in [1] and 0.58 µM in [2].

Turning to `COCC1CCCN1c1nc(NCc2cccc(C(F)(F)F)c2)c2ncn(C(C)C)c2n1` (centres undefined), the EC entry in test [1] and in test [2] was “inactive” throughout.

As for `CC[C@H](CO)Nc1nc(NCc2ccccc2)c2ncn(C(C)C)c2n1`, the EC in test [1] turned out to be 9 µM; in [2] it was 0.96 µM.

In the case of `CCCCOc1nc(NCc2cccc(C(F)(F)F)c2)c2ncn(C(C)C)c2n1`, the EC amounted to 23.4 µM in test [1] and 6.39 µM in test [2].
